Test results from publication PMC11555253 (Scientific Reports, 2024).

Experiments:
α-glucosidase [1] = assay: Enzyme kinetic study; format: biochemical, Saccharomyces cerevisiae; settings: Km increased, Vmax constant with rising inhibitor concentration
Procedure, shortened: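 Yeast α-glucosidase (1 U/mL) was preincubated 15 min at 30 °C with test compound at 0, 12.5, 25 and 50 µM or 0, 15, 30 and 60 µM. p-Nitrophenyl α-D-glucopyranoside was then added at graded concentrations, and absorbance change at 405 nm was followed for 20 min. Double-reciprocal plots were made, and KI was taken from a replot of apparent Km versus inhibitor concentration.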

α-glucosidase [2] = assay: Fluorescence quenching measurements and thermodynamic analysis of binding; design: species or system Saccharomyces cerevisiae
Procedure, shortened: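 α-Glucosidase (0.1 U/mL) was equilibrated 10 min with test compound at 0 to 1.0 µM. Emission was scanned from 300–450 nm with excitation at 280 nm in a 1.0 cm quartz cell, and enzyme-free compound background was subtracted. Spectra covered 20–60 °C. KA came from F0/(F0–F) versus total drug concentration at 20 °C and 60 °C, with binding-site number at 20 °C.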

[3] = test system: Saccharomyces cerevisiae α-glucosidase; assay: α-Glucosidase inhibition assay; format: biochemical; settings: IC50 compared with acarbose

inhibition mode (α-glucosidase [1])	KA (binding constant) (α-glucosidase [2]; 20 °C)	KA (binding constant) (α-glucosidase [2]; 60 °C)	times more potent than acarbose [3] [times]	SMILES
competitive inhibition	4.8 × 10 ^4 L mol^–1 s^–1	2.7 × 10 ^4 L mol^–1 s^–1	15	COc1ccccc1NC(=O)Cn1cc(CSc2nc3ccccc3c3nc(-c4ccccc4)c(-c4ccccc4)n23)nn1 [19e, 2-(4-(((2,3-diphenylimidazo[1,2-c]quinazolin-5-yl)thio)methyl)-1H-1,2,3-triazol-1-yl)-N-(2-methoxyphenyl)acetamide]
competitive inhibition	6.8 × 10 ^4 L mol^–1 s^–1	5.0 × 10 ^4 L mol^–1 s^–1		COc1ccccc1NC(=O)Cn1cc(CSc2nc3ccccc3c3nc4ccccc4n23)nn1 [27e, 2-(4-((benzo[4,5]imidazo[1,2-c]quinazolin-6-ylthio)methyl)-1H-1,2,3-triazol-1-yl)-N-(2-methoxyphenyl)acetamide]
